Assay results gathered from unrelated publications.
Target: Sodium-dependent dopamine transporter (SLC6A3, Homo sapiens, UniProt Q01959)

CCN(Cc1ccccc1C(F)(F)F)C(=O)C1CCN(S(=O)(=O)c2ccc3[nH]ncc3c2)CC1
inhibition (ligand displacement; radioligand; 10 µM): 39%

Clc1ccc(C(c2ccc(Cl)cc2)c2nnnn2CCCCN2CCN(Cc3ccccc3)CC2)cc1
inhibition (transporter uptake; inhibitor; HEK293; 1 µM): 91.7%

Nc1ccc(-c2ccncc2)cc1NC(=O)N1CCCC1
inhibition (ligand displacement; radioligand; 10 µM): 21%

Oc1cccc(Nc2nc(-c3ccc(F)cc3F)cs2)c1
inhibition (cell-free assay; 10 µM): 49.8%

O=C1N=C(N2CCCCN2)S/C1=C\c1ccc(F)cc1O
inhibition (ligand displacement; radioligand; 10 µM): < 10%

N#Cc1cc(Cn2c(N3CCCC3)nc3ccccc32)ccc1F
inhibition (ligand displacement; 10 µM): 19.3%

COc1cc(NC(C)=O)c(Cl)cc1C(=O)Nc1nccs1
inhibition (cell-free assay; 10 µM): 5.5%

CCN(CC)c1ccc(C2Nc3ccc(C(=O)c4ccccc4)cc3NC3=C2C(=O)CC(C)(C)C3)cc1 (stereo not drawn)
inhibition (ligand displacement; radioligand; 10 µM): 69%

Fc1ccc(C(c2ccc(F)cc2)c2nnnn2CCCCN2CCN(CCCc3ccccc3)CC2)cc1
inhibition (transporter uptake; inhibitor; HEK293; 1 µM): 56.2%

CCCNc1nc2ccccc2n1Cc1ccc(Cl)cc1
inhibition (ligand displacement; 10 µM): 24.3%

Clc1ccc(C(c2ccccc2)c2nnnn2CCCN2CCC(CCCc3ccccc3)CC2)cc1 (stereo not drawn)
inhibition (transporter uptake; inhibitor; HEK293; 1 µM): 89.6%

Cc1cc(-c2nc(CN3CCNCC3)no2)cc2c1C(=O)N(Cc1ccc(OC(F)(F)F)cc1)C2
inhibition (ligand displacement; radioligand; 10 µM): 44%
